How the values were obtained:
KB = experiment: Cytotoxicity against KB cells.; type: functional, cell-based; conditions: Homo sapiens
L1210 = experiment: Cytotoxicity against L1210 cells.; type: functional, cell-based; conditions: Mus musculus
[1] = tested on: Human immunodeficiency virus 1; experiment: (§1) Antiviral activity against Human immunodeficiency virus type-1; type: functional, organism-based
Summary of the method: (§2)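 Cell-protection read-out: HSV-1 Kos strain on MRC-5 cells, HSV-2 G strain on MRC-5 cells, HIV-1 IIIb strain on MT-4 cells. Cells infected at MOI 0.02, then immediately plated with serial compound dilutions. After 4 days of incubation at 36 °C, viable cells were counted by MTT. […].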

Human alphaherpesvirus 1 = experiment: Antiviral activity against Herpes simplex virus type-1 (HSV-1).; type: functional, organism-based; summary of the method: as §2
Human alphaherpesvirus 2 = experiment: Antiviral activity against Herpes simplex virus type-2 (HSV-2).; type: functional, organism-based; summary of the method: as §2
[2] = tested on: Human immunodeficiency virus 1; experiment: as §1

## N#C[C@]1(CO)O[C@@H](n2ccc(=O)[nH]c2=O)[C@H](O)[C@@H]1O
KB
  IC50: > 350 µM
L1210
  IC50: > 350 µM

## C=C[C@]1(CO)O[C@@H](n2ccc(N)nc2=O)C[C@@H]1O
[1]
  EC50: 0.0086 µM
  IC50: 0.18 µM
Human alphaherpesvirus 1
  EC50: > 350 µM
  IC50: > 350 µM
Human alphaherpesvirus 2
  EC50: > 350 µM
  IC50: > 350 µM
KB
  IC50: > 350 µM
L1210
  IC50: 21 µM

## N#C[C@]1(CO)O[C@@H](n2ccc(N)nc2=O)[C@H](O)[C@@H]1O
KB
  IC50: > 350 µM
L1210
  IC50: > 350 µM

## C#C[C@]1(CO)O[C@@H](n2ccc(=O)[nH]c2=O)[C@H](O)[C@@H]1O
KB
  IC50: > 350 µM
L1210
  IC50: > 350 µM

## CC[C@]1(CO)O[C@@H](n2ccc(N)nc2=O)C[C@@H]1O
[1]
  EC50: 0.013 µM
  IC50: 0.77 µM
Human alphaherpesvirus 1
  EC50: > 350 µM
  IC50: > 350 µM
Human alphaherpesvirus 2
  EC50: > 350 µM
  IC50: > 350 µM
KB
  IC50: > 350 µM
L1210
  IC50: 55 µM

## C#C[C@]1(CO)O[C@@H](n2ccc(N)nc2=O)C[C@@H]1O
[1]
  EC50: 0.0022 µM
  IC50: 0.16 µM
Human alphaherpesvirus 1
  EC50: 200 µM
  IC50: > 350 µM
Human alphaherpesvirus 2
  EC50: > 350 µM
  IC50: > 350 µM

## C[C@]1(CO)O[C@@H](n2ccc(N)nc2=O)C[C@@H]1O
[1]
  EC50: 0.062 µM
  IC50: 0.062 µM
Human alphaherpesvirus 1
  EC50: 3.1 µM
  IC50: 260 µM
Human alphaherpesvirus 2
  EC50: 0.58 µM
  IC50: 260 µM
KB
  IC50: > 350 µM
L1210
  IC50: 0.16 µM

## Nc1ccn([C@H]2C[C@H](O)[C@@](/C=C/Cl)(CO)O2)c(=O)n1
[1]
  EC50: 2.1 µM
  IC50: 4.6 µM
Human alphaherpesvirus 1
  EC50: > 350 µM
  IC50: > 350 µM
Human alphaherpesvirus 2
  EC50: > 350 µM
  IC50: > 350 µM
KB
  IC50: > 350 µM
L1210
  IC50: 200 µM

## N#C[C@]1(CO)O[C@@H](n2ccc(N)nc2=O)C[C@@H]1O
[1]
  EC50: 0.0012 µM
  IC50: 0.17 µM
Human alphaherpesvirus 1
  EC50: 3.6 µM
  IC50: > 350 µM
Human alphaherpesvirus 2
  EC50: 21 µM
  IC50: > 350 µM
KB
  IC50: > 350 µM
L1210
  IC50: 0.33 µM

## C#C[C@]1(CO)O[C@@H](n2ccc(N)nc2=O)[C@H](O)[C@@H]1O
KB
  IC50: > 350 µM
L1210
  IC50: > 350 µM

## Nc1nc2c(ncn2COCCO)c(=O)[nH]1 [ACYCLOVIR]
Human alphaherpesvirus 1
  EC50: 0.36 µM
  IC50: > 350 µM
Human alphaherpesvirus 2
  EC50: 1.1 µM
  IC50: > 350 µM

## Cc1cn([C@H]2C[C@H](N=[N+]=[N-])[C@@H](CO)O2)c(=O)[nH]c1=O [ZIDOVUDINE]
[1]
  IC50: 3.2 µM
[2]
  EC50: 0.0041 µM

From ChEMBL document CHEMBL1132321, “Nucleosides and nucleotides. 185. Synthesis and biological activities of 4'alpha-C-branched-chain sugar pyrimidine nucleosides” (J Med Chem, 1999)
